ChEMBL document CHEMBL1124257, “An examination of O-2-isocephems as orally absorbable antibiotics” (J Med Chem, 1988)

Test system: Mus musculus
Assay: Area under curve(AUC) was measured in mice after oral administration.
Assay type: ADME, organism-based
Set-up: concentration or dose not given beside the values; unit not given here
Conditions: in vivo
In short: (§1)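 Male Swiss-Webster mice (20 ± 2 g) were given a single 50 mg/kg oral dose by gavage. Blood concentrations and urine levels were measured by microbiological assay, and urinary recovery was taken over 0–6 h.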

Compound	AUC
C/C=C/C1=C(C(=O)O)N2C(=O)[C@@H](NC(=O)[C@H](N)c3ccc(O)cc3)[C@H]2SC1.O (relative stereo; 56) [CEFPROZIL, (E)-]	42
C/C=C/C1=C(C(=O)O)N2C(=O)[C@@H](NC(=O)[C@H](N)c3ccc(O)cc3)[C@H]2SC1.O (relative stereo; 57) [CEFPROZIL, (E)-]	45

Test system: not listed separately
Assay: (§2) Cmax was measured in mice after an oral dose of 50 mg/kg.
Assay type: ADME, organism-based
Set-up: dose 50 mg/kg, route oral
Conditions: mouse, in vivo
In short: as §1

Compound	Cmax [ng/mL]
C/C=C/C1=C(C(=O)O)N2C(=O)[C@@H](NC(=O)[C@H](N)c3ccc(O)cc3)[C@H]2SC1.O (relative stereo; 56) [CEFPROZIL, (E)-]	46000

Test system: Mus musculus
Assay: as §2
Assay type: ADME, organism-based
Set-up: dose 50 mg/kg, route oral
Conditions: in vivo
In short: as §1

Compound	Cmax [ng/mL]
C/C=C/C1=C(C(=O)O)N2C(=O)[C@@H](NC(=O)[C@H](N)c3ccc(O)cc3)[C@H]2SC1.O (relative stereo; 57) [CEFPROZIL, (E)-]	35000

Organism: Mus musculus
Assay: Percentage of dose recovered after 0-6 hr in the urine of mice was measured.
Assay type: ADME, organism-based
Conditions: in vivo
In short: as §1

Compound	Urinary recovery (% of dose, 0-6 h) [%]
C/C=C/C1=C(C(=O)O)N2C(=O)[C@@H](NC(=O)[C@H](N)c3ccc(O)cc3)[C@H]2SC1.O (relative stereo; 56) [CEFPROZIL, (E)-]	85
C/C=C/C1=C(C(=O)O)N2C(=O)[C@@H](NC(=O)[C@H](N)c3ccc(O)cc3)[C@H]2SC1.O (relative stereo; 57) [CEFPROZIL, (E)-]	65

Test system: not listed separately
Assay: Half life was measured.
Assay type: ADME
Conditions: not given
In short: as §1

Compound	half-life [min]	T1/2 [min]
C/C=C/C1=C(C(=O)O)N2C(=O)[C@@H](NC(=O)[C@H](N)c3ccc(O)cc3)[C@H]2SC1.O (relative stereo; 56) [CEFPROZIL, (E)-]	29	–
C/C=C/C1=C(C(=O)O)N2C(=O)[C@@H](NC(=O)[C@H](N)c3ccc(O)cc3)[C@H]2SC1.O (relative stereo; 57) [CEFPROZIL, (E)-]	–	47

Test system: Escherichia coli
Assay: Minimum inhibitory concentration (MIC) against Escherichia coli by 2-fold microdilution technique.
Assay type: functional
Conditions: not given
In short: (§3)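 For each organism, an overnight culture was grown in Mueller-Hinton broth at 37 °C. Twofold microtiter dilutions in Nutrient Broth covered 0.005–125 µg/mL. Each well received about 10^4 organisms, and plates were incubated 18 h at 37 °C. MIC was the lowest concentration giving no visible growth.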

Compound	MIC [µg/mL]
C/C=C/C1=C(C(=O)O)N2C(=O)[C@@H](NC(=O)[C@H](N)c3ccc(O)cc3)[C@H]2SC1.O (relative stereo; 56) [CEFPROZIL, (E)-]	1
C/C=C/C1=C(C(=O)O)N2C(=O)[C@@H](NC(=O)[C@H](N)c3ccc(O)cc3)[C@H]2SC1.O (relative stereo; 57) [CEFPROZIL, (E)-]	8

Test system: Escherichia coli
Assay: Minimum inhibitory concentration (MIC) […] against Escherichia coli.
Assay type: functional
Conditions: not given
In short: as §3

Compound	MIC [µg/mL]
C/C=C/C1=C(C(=O)O)N2C(=O)[C@@H](NC(=O)[C@H](N)c3ccc(O)cc3)[C@H]2SC1.O (relative stereo; 56) [CEFPROZIL, (E)-]	2
C/C=C/C1=C(C(=O)O)N2C(=O)[C@@H](NC(=O)[C@H](N)c3ccc(O)cc3)[C@H]2SC1.O (relative stereo; 57) [CEFPROZIL, (E)-]	8

Test system: Haemophilus influenzae
Assay: Minimum inhibitory concentration (MIC) against Haemophilus influenzae by 2-fold microdilution technique.
Assay type: functional
Conditions: not given
In short: as §3

Compound	MIC [µg/mL]
C/C=C/C1=C(C(=O)O)N2C(=O)[C@@H](NC(=O)[C@H](N)c3ccc(O)cc3)[C@H]2SC1.O (relative stereo; 57) [CEFPROZIL, (E)-]	4

Same assay, conditions: Haemophilus influenzae; read-out: MIC

Compound	MIC [µg/mL]
C/C=C/C1=C(C(=O)O)N2C(=O)[C@@H](NC(=O)[C@H](N)c3ccc(O)cc3)[C@H]2SC1.O (relative stereo; 56) [CEFPROZIL, (E)-]	2

Test system: Klebsiella pneumoniae
Assay: Minimum inhibitory concentration (MIC) against Klebsiella pneumoniae by 2-fold microdilution technique.
Assay type: functional
Conditions: not given
In short: as §3

Compound	MIC [µg/mL]
C/C=C/C1=C(C(=O)O)N2C(=O)[C@@H](NC(=O)[C@H](N)c3ccc(O)cc3)[C@H]2SC1.O (relative stereo; 56) [CEFPROZIL, (E)-]	2
C/C=C/C1=C(C(=O)O)N2C(=O)[C@@H](NC(=O)[C@H](N)c3ccc(O)cc3)[C@H]2SC1.O (relative stereo; 57) [CEFPROZIL, (E)-]	8

Test system: Escherichia coli
Assay: Protective dose (PD50) against Escherichia coli infected mice
Assay type: functional
Conditions: read-out: PD50
In short: (§4)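 Male Swiss-Webster mice (20 ± 2 g) were challenged intraperitoneally with enough bacteria to kill untreated controls within 72 h. Drug was given orally by gavage twice: at 0 and 2 h after E. coli challenge, or at 1 and 3.5 h after S. pneumoniae challenge. PD50 is the dose in mg/kg per dose that protects 50% of animals.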

Compound	ED50 [mg/kg]
C/C=C/C1=C(C(=O)O)N2C(=O)[C@@H](NC(=O)[C@H](N)c3ccc(O)cc3)[C@H]2SC1.O (relative stereo; 56) [CEFPROZIL, (E)-]	1.2

Test system: Streptococcus pneumoniae
Assay: Protective dose (PD50) against Streptococcus pneumoniae infected mice
Assay type: functional
Conditions: not given
In short: as §4

Compound	PD50 [mg/kg]
C/C=C/C1=C(C(=O)O)N2C(=O)[C@@H](NC(=O)[C@H](N)c3ccc(O)cc3)[C@H]2SC1.O (relative stereo; 57) [CEFPROZIL, (E)-]	0.5

Same assay, conditions: Streptococcus pneumoniae; read-out: PD50

Compound	ED50 [mg/kg]
C/C=C/C1=C(C(=O)O)N2C(=O)[C@@H](NC(=O)[C@H](N)c3ccc(O)cc3)[C@H]2SC1.O (relative stereo; 56) [CEFPROZIL, (E)-]	0.4

Test system: Proteus mirabilis
Assay: Minimum inhibitory concentration (MIC) against Proteus mirabilis by 2-fold microdilution technique.
Assay type: functional
Conditions: not given
In short: as §3

Compound	MIC [µg/mL]
C/C=C/C1=C(C(=O)O)N2C(=O)[C@@H](NC(=O)[C@H](N)c3ccc(O)cc3)[C@H]2SC1.O (relative stereo; 56) [CEFPROZIL, (E)-]	0.25
C/C=C/C1=C(C(=O)O)N2C(=O)[C@@H](NC(=O)[C@H](N)c3ccc(O)cc3)[C@H]2SC1.O (relative stereo; 57) [CEFPROZIL, (E)-]	1

Test system: Streptococcus pneumoniae
Assay: Minimum inhibitory concentration (MIC) against Streptococcus pneumoniae by 2-fold microdilution technique
Assay type: functional
Conditions: not given
In short: as §3

Compound	MIC [µg/mL]
C/C=C/C1=C(C(=O)O)N2C(=O)[C@@H](NC(=O)[C@H](N)c3ccc(O)cc3)[C@H]2SC1.O (relative stereo; 57) [CEFPROZIL, (E)-]	0.06

Same assay, conditions: Streptococcus pneumoniae; read-out: MIC

Compound	MIC [µg/mL]
C/C=C/C1=C(C(=O)O)N2C(=O)[C@@H](NC(=O)[C@H](N)c3ccc(O)cc3)[C@H]2SC1.O (relative stereo; 56) [CEFPROZIL, (E)-]	0.03

Test system: Streptococcus pneumoniae
Assay: Minimum inhibitory concentration (MIC) […] against Streptococcus pneumoniae.
Assay type: functional
Conditions: not given
In short: as §3

Compound	MIC [µg/mL]
C/C=C/C1=C(C(=O)O)N2C(=O)[C@@H](NC(=O)[C@H](N)c3ccc(O)cc3)[C@H]2SC1.O (relative stereo; 56) [CEFPROZIL, (E)-]	0.016
C/C=C/C1=C(C(=O)O)N2C(=O)[C@@H](NC(=O)[C@H](N)c3ccc(O)cc3)[C@H]2SC1.O (relative stereo; 57) [CEFPROZIL, (E)-]	0.06

Test system: Enterococcus faecalis
Assay: Minimum inhibitory concentration (MIC) against Streptococcus faecalis by 2-fold microdilution technique.
Assay type: functional
Conditions: not given
In short: as §3

Compound	MIC [µg/mL]
C/C=C/C1=C(C(=O)O)N2C(=O)[C@@H](NC(=O)[C@H](N)c3ccc(O)cc3)[C@H]2SC1.O (relative stereo; 57) [CEFPROZIL, (E)-]	4

Same assay, conditions: Enterococcus faecalis; read-out: MIC

Compound	MIC [µg/mL]
C/C=C/C1=C(C(=O)O)N2C(=O)[C@@H](NC(=O)[C@H](N)c3ccc(O)cc3)[C@H]2SC1.O (relative stereo; 56) [CEFPROZIL, (E)-]	2

Test system: Streptococcus pyogenes
Assay: Minimum inhibitory concentration (MIC) against Streptococcus pyogenes by 2-fold microdilution technique
Assay type: functional
Conditions: not given
In short: as §3

Compound	MIC [µg/mL]
C/C=C/C1=C(C(=O)O)N2C(=O)[C@@H](NC(=O)[C@H](N)c3ccc(O)cc3)[C@H]2SC1.O (relative stereo; 57) [CEFPROZIL, (E)-]	0.03

Same assay, conditions: Streptococcus pyogenes; read-out: MIC

Compound	MIC [µg/mL]
C/C=C/C1=C(C(=O)O)N2C(=O)[C@@H](NC(=O)[C@H](N)c3ccc(O)cc3)[C@H]2SC1.O (relative stereo; 56) [CEFPROZIL, (E)-]	0.016

Test system: Staphylococcus aureus
Assay: Minimum inhibitory concentration (MIC) against Staphylococcus aureus by 2-fold microdilution technique.
Assay type: functional
Conditions: not given
In short: as §3

Compound	MIC [µg/mL]
C/C=C/C1=C(C(=O)O)N2C(=O)[C@@H](NC(=O)[C@H](N)c3ccc(O)cc3)[C@H]2SC1.O (relative stereo; 57) [CEFPROZIL, (E)-]	0.25

Same assay, conditions: Staphylococcus aureus; read-out: MIC

Compound	MIC [µg/mL]
C/C=C/C1=C(C(=O)O)N2C(=O)[C@@H](NC(=O)[C@H](N)c3ccc(O)cc3)[C@H]2SC1.O (relative stereo; 56) [CEFPROZIL, (E)-]	0.13
